The source made the active and inactive calls. The calls are words filed in the database; no cut-off is given here.
Experiments:
[1] = system: J774; test: Inhibition of PI3K/Akt in mouse J774 cells assessed as reduction in LPS-induced Akt phosphorylation at Ser473 after 4 hrs by Western blot analysis; type: cell-based
Procedure, shortened: (§1)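 J774 macrophages were exposed to LPS (10 ng/mL) for 4 h with increasing compound concentrations, then lysed on ice in Tris/EDTA/Triton buffer with protease and phosphatase inhibitors. Lysate protein (20 μg) was Western blotted with an antibody against Akt phospho-S473. Chemiluminescence was quantified; mean + SEM, n = 4.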

[2] = system: J774; test: Antiinflammatory activity in mouse J774 cells assessed as reduction in LPS-induced nitric oxide production after 24 hrs by Griess assay; type: functional, cell-based; settings: for IC50: J774, 24 h
Procedure, shortened: (§2)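 Confluent J774 macrophages (72 h growth, DMEM/10% FBS) were treated with LPS 10 ng/mL plus increasing compound concentrations for 24 h. NO production was followed as nitrite accumulated in the medium, measured by Griess test. The half-maximal inhibitory concentration was derived from the concentration series; n = 4.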

[3] = system: J774; test: Antiinflammatory activity in mouse J774 cells assessed as reduction in LPS-induced MCP1 expression after 24 hrs by ELISA; type: functional, cell-based; settings: for IC50: J774, 24 h
Procedure, shortened: (§3)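 J774 macrophages were grown 72 h to confluence in DMEM with 10% heat-inactivated FBS. Cells were stimulated with LPS (10 ng/mL) with increasing compound concentrations for 24 h. IL6 or MCP1 in the collected medium was measured by ELISA. Concentration giving 50% inhibition was taken from the concentration series; mean + SEM, n = 4.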

[4] = system: J774; test: Antiinflammatory activity in mouse J774 cells assessed as reduction in LPS-induced IL6 expression after 24 hrs by ELISA; type: functional, cell-based; settings: for IC50: J774, 24 h; procedure, shortened: as §3
[5] = system: J774; test: Inhibition of PI3K/Akt in mouse J774 cells assessed as reduction in LPS-induced Akt phosphorylation at Ser473 at 30 uM after 4 hrs by Western blot analysis; type: cell-based; procedure, shortened: as §1
[6] = system: J774; test: Inhibition of PI3K/Akt in mouse J774 cells assessed as reduction in LPS-induced Akt phosphorylation at Ser473 at 100 uM after 4 hrs by Western blot analysis; type: cell-based; procedure, shortened: as §1
[7] = system: J774; test: Antiinflammatory activity in mouse J774 cells assessed as reduction in LPS-induced IL6 expression at 30 uM after 24 hrs by ELISA; type: functional, cell-based; procedure, shortened: as §3
[8] = system: J774; test: Antiinflammatory activity in mouse J774 cells assessed as reduction in LPS-induced MCP1 expression at 30 uM after 24 hrs by ELISA; type: functional, cell-based; procedure, shortened: as §3
[9] = system: J774; test: Antiinflammatory activity in mouse J774 cells assessed as reduction in LPS-induced nitric oxide production at 30 uM after 24 hrs by Griess assay; type: functional, cell-based; procedure, shortened: as §2
[10] = system: Mus musculus; test: Antiinflammatory activity in carrageenan induced C57BL/6 mouse model of inflammation assessed as reduction in paw edema at 2 mg/kg, ip pretreated for 1 to 2 hrs followed by carrageenan challenge measured after 3 to 6 hrs by plethysmometer; type: functional, organism-based
Procedure, shortened: (§4)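 Mice got compound i.p. in 10% DMSO in PBS (pH 7.4) before carrageenan. Under i.p. medetomidine (0.5 mg/kg) plus ketamine (75 mg/kg), one hindpaw received 50 μL intradermal 1.5% w/v λ-carrageenan in saline, and the contralateral paw got saline. Paw volume was measured by plethysmometer before and 3 and 6 h after. Edema = carrageenan-paw minus saline-paw volume change; n = 6–7/group.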

[11] = system: Mus musculus; test: Antiinflammatory activity in carrageenan induced C57BL/6 mouse model of inflammation assessed as reduction in MCP1 expression in hind paw at 2 mg/kg, ip pretreated for 1 to 2 hrs followed by carrageenan challenge measured after 6 hrs by ELISA; type: functional, organism-based
Procedure, shortened: (§5)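 Compound was given i.p. in 10% DMSO/PBS (pH 7.4) before intradermal 1.5% w/v λ-carrageenan (50 μL) into one hindpaw under anesthesia; the contralateral paw got saline. At 6 h, paw tissue was collected into 50 mM Tris pH 7.4, 150 mM NaCl with protease/phosphatase inhibitors, minced and centrifuged (10000g, 10 min). Supernatant cytokine was read by ELISA; n = 6–7/group.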

[12] = system: Mus musculus; test: Antiinflammatory activity in carrageenan induced C57BL/6 mouse model of inflammation assessed as reduction in IL6 expression in hind paw at 2 mg/kg, ip pretreated for 1 to 2 hrs followed by carrageenan challenge measured after 6 hrs by ELISA; type: functional, organism-based; procedure, shortened: as §5
[13] = system: Mus musculus; test: Antiinflammatory activity in carrageenan induced C57BL/6 mouse model of inflammation assessed as reduction in IL6 expression in hind paw at 15 mg/kg, ip pretreated for 1 to 2 hrs followed by carrageenan challenge measured after 6 hrs by ELISA; type: functional, organism-based; procedure, shortened: as §5
[14] = system: Mus musculus; test: Antiinflammatory activity in carrageenan induced C57BL/6 mouse model of inflammation assessed as reduction in MCP1 expression in hind paw at 15 mg/kg, ip pretreated for 1 to 2 hrs followed by carrageenan challenge measured after 6 hrs by ELISA; type: functional, organism-based; procedure, shortened: as §5
[15] = system: Mus musculus; test: Antiinflammatory activity in carrageenan induced C57BL/6 mouse model of inflammation assessed as reduction in paw edema at 15 mg/kg, ip pretreated for 1 to 2 hrs followed by carrageenan challenge measured after 3 to 6 hrs by plethysmometer; type: functional, organism-based; procedure, shortened: as §4
[16] = system: J774; test: Inhibition of PI3K/Akt in mouse J774 cells assessed as reduction in LPS-induced Akt phosphorylation at Ser473 at 10 uM after 4 hrs by Western blot analysis; type: cell-based; procedure, shortened: as §1
[17] = system: Mus musculus; test: Antiinflammatory activity in carrageenan induced C57BL/6 mouse model of inflammation assessed as reduction in paw edema at 30 mg/kg, ip pretreated for 1 to 2 hrs followed by carrageenan challenge measured after 3 to 6 hrs by plethysmometer; type: functional, organism-based; procedure, shortened: as §4
[18] = system: Mus musculus; test: Antiinflammatory activity in carrageenan induced C57BL/6 mouse model of inflammation assessed as reduction in MCP1 expression in hind paw at 30 mg/kg, ip pretreated for 1 to 2 hrs followed by carrageenan challenge measured after 6 hrs by ELISA; type: functional, organism-based; procedure, shortened: as §5
[19] = system: Mus musculus; test: Antiinflammatory activity in carrageenan induced C57BL/6 mouse model of inflammation assessed as reduction in IL6 expression in hind paw at 30 mg/kg, ip pretreated for 1 to 2 hrs followed by carrageenan challenge measured after 6 hrs by ELISA; type: functional, organism-based; procedure, shortened: as §5

| IC50 [2] [µM] | IC50 [3] [µM] | IC50 [4] [µM] | Compound | inhibition [1] | Activity [2] | Activity [3] | Activity [4] | inhibition [5] | other results |
| --- | --- | --- | --- | --- | --- | --- | --- | --- | --- |
| 103 | 19.4 | 99.1 | COc1ccc(/C=C/c2cc(O)cc(O)c2)cc1O | Dose-dependent effect | Dose-dependent effect | Dose-dependent effect | Dose-dependent effect | – | – |
| – | – | – | C=CCOc1cc(O)cc(/C=C/c2ccccc2)c1 | – | – | – | – | Active | – |
| – | – | – | CC(C)(C)Oc1cc(O)cc(/C=C/c2ccccc2)c1 | – | – | – | – | inactive | – |
| – | – | – | CCCOc1cc(O)cc(/C=C/c2ccccc2)c1 | – | – | – | – | inactive | – |
| – | – | – | CCOc1cc(O)cc(/C=C/c2ccccc2)c1 | – | – | – | – | Active | – |
| – | – | – | COc1ccc(/C=C/c2cc(O)cc(O[C@@H]3O[C@H](CO)[C@@H](O)[C@H](O)[C@H]3O)c2)cc1O | – | – | – | – | – | inhibition [6]: inactive; Activity [7]: inactive; Activity [8]: inactive; Activity [9]: inactive |
| – | – | – | C[C@@H]1C[C@H]2[C@@H]3CCC4=CC(=O)C=C[C@]4(C)[C@@]3(F)[C@@H](O)C[C@]2(C)[C@@]1(O)C(=O)CO | – | – | – | – | – | Activity [10]: Active; Activity [11]: Active; Activity [12]: Active |
| – | – | – | OC[C@H]1O[C@@H](Oc2cc(O)cc(/C=C/c3ccc(O)c(O)c3)c2)[C@H](O)[C@@H](O)[C@@H]1O | – | – | – | – | – | inhibition [6]: inactive; Activity [7]: inactive; Activity [8]: inactive; Activity [9]: inactive |
| – | – | – | Oc1cc(/C=C/c2ccccc2)cc(OCc2ccccc2)c1 | – | – | – | – | inactive | – |
| 8.9 | 3.7 | 5.1 | O=c1cc(N2CCOCC2)oc2c(-c3ccccc3)cccc12 [LY-294002] | – | – | – | – | – | Activity [13]: Active; Activity [14]: Active; Activity [15]: Active; inhibition [16]: Active |
| 2.6 | 4 | 13 | Oc1cc(O)cc(/C=C/c2ccc(O)c(O)c2)c1 [PICEATANNOL] | Dose-dependent effect | Dose-dependent effect | Dose-dependent effect | Dose-dependent effect | – | Activity [17]: Active; Activity [18]: Active; Activity [19]: Active |
| 37 | 23.7 | 30.2 | COc1cc(O)cc(/C=C/c2ccccc2)c1 [PINOSYLVIN METHYL ETHER] | Dose-dependent effect | Dose-dependent effect | Dose-dependent effect | Dose-dependent effect | – | – |
| 16.6 | 38.7 | 32.1 | Oc1cc(O)cc(/C=C/c2ccccc2)c1 [PINOSYLVIN] | Dose-dependent effect | Dose-dependent effect | Dose-dependent effect | Dose-dependent effect | – | Activity [17]: Active; Activity [18]: Active; Activity [19]: Active |
| 16.7 | 10.5 | 8.7 | COc1cc(/C=C/c2ccc(O)cc2)cc(OC)c1 [PTEROSTILBENE] | Dose-dependent effect | Dose-dependent effect | Dose-dependent effect | Dose-dependent effect | – | Activity [17]: Active; Activity [18]: Active; Activity [19]: Active |
| 12.2 | 13.6 | 6.8 | Oc1ccc(/C=C/c2cc(O)cc(O)c2)cc1 [RESVERATROL] | Dose-dependent effect | Dose-dependent effect | Dose-dependent effect | Dose-dependent effect | – | – |
